# Laboratory results reported in ChEMBL document CHEMBL2380245, “Synthesis and evaluation of 2,3-dinorprostaglandins: Dinor-PGD1 and 13-epi-dinor-PGD1 are peroxisome proliferator-activated receptor α/γ dual agonists” (Bioorg Med Chem Lett, 2013).
# Active and inactive are the calls of the source. The calls are words filed in the database; no cut-off is given here.
# Legend:
# Format in all cases: cell-based
# [1] = biological target: T1, Peroxisome proliferator-activated receptor delta (Homo sapiens) (UniProt Q03181); assay: Agonist activity at PPARdelta (unknown origin) transfected in HEK293 cells at 10 uM by luciferase reporter gene assay
# T1 sequence (whole entry): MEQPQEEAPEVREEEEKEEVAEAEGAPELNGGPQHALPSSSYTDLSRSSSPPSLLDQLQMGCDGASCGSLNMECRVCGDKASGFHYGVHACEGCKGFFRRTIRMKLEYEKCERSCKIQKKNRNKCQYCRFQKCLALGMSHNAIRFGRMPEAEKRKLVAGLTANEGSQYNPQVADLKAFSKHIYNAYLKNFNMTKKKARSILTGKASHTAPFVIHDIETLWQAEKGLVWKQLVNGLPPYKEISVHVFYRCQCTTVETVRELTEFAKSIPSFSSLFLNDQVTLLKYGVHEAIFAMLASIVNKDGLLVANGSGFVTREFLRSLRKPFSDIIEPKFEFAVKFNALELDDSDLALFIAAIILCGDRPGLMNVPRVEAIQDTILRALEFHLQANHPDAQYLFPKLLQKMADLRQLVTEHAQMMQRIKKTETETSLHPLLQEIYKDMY
# [2] = biological target: T2, Peroxisome proliferator-activated receptor gamma (Homo sapiens) (UniProt P37231); assay: Agonist activity at PPARgamma (unknown origin) transfected in HEK293 cells at 10 uM by luciferase reporter gene assay
# T2 sequence (whole entry): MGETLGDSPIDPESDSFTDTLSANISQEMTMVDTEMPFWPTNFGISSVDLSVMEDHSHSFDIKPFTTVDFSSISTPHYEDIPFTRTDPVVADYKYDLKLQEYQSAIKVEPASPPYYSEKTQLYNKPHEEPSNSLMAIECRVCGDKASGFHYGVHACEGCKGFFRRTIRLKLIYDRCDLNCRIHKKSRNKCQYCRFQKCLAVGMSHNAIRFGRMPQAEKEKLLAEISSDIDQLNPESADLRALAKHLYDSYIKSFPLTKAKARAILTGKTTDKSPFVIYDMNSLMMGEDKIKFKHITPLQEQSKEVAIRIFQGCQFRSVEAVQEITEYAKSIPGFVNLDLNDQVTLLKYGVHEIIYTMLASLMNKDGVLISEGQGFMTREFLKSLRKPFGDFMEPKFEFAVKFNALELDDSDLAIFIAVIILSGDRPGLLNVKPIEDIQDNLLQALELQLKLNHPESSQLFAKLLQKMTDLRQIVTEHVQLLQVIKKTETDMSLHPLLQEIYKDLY
# In short: (§1)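 Luciferase PPAR reporter assay in transfected HEK293 cells, run following a previously reported protocol. Each receptor was tested alongside a subtype-selective reference agonist as control: PPARα at 10 µM, PPARδ at 100 nM and PPARγ at 10 µM.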
# [3] = biological target: T3, Peroxisome proliferator-activated receptor alpha (Homo sapiens) (UniProt Q07869); assay: Agonist activity at PPARalpha (unknown origin) transfected in HEK293 cells at 10 uM by luciferase reporter gene assay; in short: as §1
# T3 sequence (whole entry): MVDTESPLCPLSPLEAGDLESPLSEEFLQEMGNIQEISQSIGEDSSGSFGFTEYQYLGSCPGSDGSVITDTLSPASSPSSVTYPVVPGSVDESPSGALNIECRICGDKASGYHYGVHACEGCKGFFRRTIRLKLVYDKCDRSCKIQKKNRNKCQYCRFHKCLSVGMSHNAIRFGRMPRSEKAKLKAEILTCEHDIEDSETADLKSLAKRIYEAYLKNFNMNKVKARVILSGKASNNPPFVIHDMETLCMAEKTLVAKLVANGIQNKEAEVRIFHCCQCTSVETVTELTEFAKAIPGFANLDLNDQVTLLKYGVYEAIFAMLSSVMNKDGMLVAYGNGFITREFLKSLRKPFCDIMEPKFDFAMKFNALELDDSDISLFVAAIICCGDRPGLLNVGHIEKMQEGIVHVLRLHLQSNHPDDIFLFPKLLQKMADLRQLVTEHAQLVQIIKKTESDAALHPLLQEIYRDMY
# [4] = biological target: T2, Peroxisome proliferator-activated receptor gamma (Homo sapiens); assay: Agonist activity at PPARgamma (unknown origin) transfected in HEK293 cells at 1 to 30 uM by luciferase reporter gene assay
# [5] = biological target: T3, Peroxisome proliferator-activated receptor alpha (Homo sapiens); assay: Agonist activity at PPARalpha (unknown origin) transfected in HEK293 cells at 1 to 30 uM by luciferase reporter gene assay
SMILES,Activity [1],Activity [2],Activity [3],Activity [4],Activity [5]
CC(C)(Oc1ccc(C(=O)c2ccc(Cl)cc2)cc1)C(=O)O,Active,Active,Active,–,–
CC1(COc2ccc(CC3SC(=O)NC3=O)cc2)CCCCC1 (stereo not given),Active,Active,Active,–,–
CCCCC/C=C/C=C1/C(=O)C=C[C@@H]1CCCCC(=O)O,Active,Active,Active,–,–

# More lines, now with the values ahead:
Activity [1],Activity [2],Activity [3],Activity [4],Activity [5],SMILES
–,–,Active,Active,Active,CCCCC[C@@H](O)/C=C/[C@H]1C(=O)C[C@H](O)[C@@H]1CCCCC(=O)O
Active,Active,Active,Active,Active,CCCCC[C@H](O)/C=C/[C@H]1C(=O)C[C@H](O)[C@@H]1C/C=C\CCCC(=O)O
–,–,Active,Active,Active,CCCCC[C@H](O)/C=C/[C@H]1C(=O)C[C@H](O)[C@@H]1CCCCC(=O)O
